# Measured values reported in ChEMBL document CHEMBL4393701, “Appendix A. dithioloquinolinethiones as new potential multitargeted antibacterial and antifungal agents: Synthesis, biological evaluation and molecular docking studies” (2019).
# Tests used:
# Penicillium ochrochloron [1] = assay: Fungicidal activity against Penicillium ochrochloron ATCC 9112 incubated for 72 hrs followed by sub-culturing on broth malt medium and measured after 72 hrs; assay type: functional; settings: ATCC 9112, 72 h
# How it was run: (§1)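 After 72 h exposure in malt broth, 2 µL from test wells was subcultured into wells holding 100 µL broth and incubated a further 72 h at 28 °C. MFC is the lowest concentration with no visible growth, taken as 99.5% kill of the original inoculum. Three independent experiments in duplicate.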
# Aspergillus fumigatus [2] = assay: Fungicidal activity against Aspergillus fumigatus ATCC 1022 incubated for 72 hrs followed by sub-culturing on broth malt medium and measured after 72 hrs; assay type: functional; settings: ATCC 1022, 72 h; how it was run: as §1
# Aspergillus ochraceus [3] = assay: Fungicidal activity against Aspergillus ochraceus ATCC 12066 incubated for 72 hrs followed by sub-culturing on broth malt medium and measured after 72 hrs; assay type: functional; settings: ATCC 12066, 72 h; how it was run: as §1
# Salmonella typhimurium [4] = assay: Bactericidal activity against Salmonella typhimurium ATCC 13311 incubated for 24 hrs followed by re-plating on tryptic soy broth; assay type: functional, Salmonella enterica subsp. enterica serovar Typhimurium; settings: Salmonella enterica, ATCC 13311, 24 h
# How it was run: (§2)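 Bacteria were grown in tryptic soy broth, 1.0×10^4 CFU per well, with compounds in 5% DMSO at 0.001-1.0 mg/ml for 24 h at 37 °C. Then 10 µL was subcultured into fresh TSB. MBC is the lowest concentration showing no growth after subculture, taken as 99.5% kill of the original inoculum. Duplicates, repeated three times.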
# Trichoderma viride [5] = assay: Fungicidal activity against Trichoderma viride IAM 5061 incubated for 72 hrs followed by sub-culturing on broth malt medium and measured after 72 hrs; assay type: functional; settings: IAM 5061, 72 h; how it was run: as §1
# Penicillium ochrochloron [6] = assay: Antifungal activity against Penicillium ochrochloron ATCC 9112 after 72 hrs by microdilution technique; assay type: functional; settings: ATCC 9112, 72 h
# How it was run: (§3)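 Spores were washed off malt agar with 0.85% saline containing 0.1% Tween 80 and adjusted to about 1.0×10^5 per well. Compounds in 5% DMSO were serially diluted (0.001-1.0 mg/ml) in malt broth with inoculum. Plates were shaken at 160 rpm for 72 h at 28 °C. MIC is the lowest concentration without visible growth under a binocular microscope. Three independent experiments in duplicate.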
# [7] = Antifungal activity against Penicillium funiculosum ATCC 36839 after 72 hrs by microdilution technique; assay type: functional; settings: Talaromyces pinophilus, ATCC 36839, 72 h; how it was run: as §3
# Aspergillus fumigatus [8] = assay: Antifungal activity against Aspergillus fumigatus ATCC 1022 after 72 hrs by microdilution technique; assay type: functional; settings: ATCC 1022, 72 h; how it was run: as §3
# Salmonella typhimurium [9] = assay: Antibacterial activity against Salmonella typhimurium ATCC 13311 after 24 hrs by iodonitrotetrazolium chloride dye based microdilution method; assay type: functional, Salmonella enterica subsp. enterica serovar Typhimurium; settings: Salmonella enterica, ATCC 13311, 24 h
# How it was run: (§4)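 Fresh overnight cultures adjusted spectrophotometrically to 1×10^5 CFU/mL, giving 1.0×10^4 CFU per well in tryptic soy broth. Compounds were dissolved in 5% DMSO and tested at 0.001-1.0 mg/ml by serial dilution; 5% DMSO was the negative control. After 24 h at 37 °C, 0.2 mg/mL INT solution was added for 30 min at 37 °C and OD read at 655 nm. MIC is the lowest concentration giving significant growth inhibition versus the positive control. Duplicates, repeated three times.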
# Penicillium cyclopium [10] = assay: Antifungal activity against Penicillium verrucosum var. cyclopium food isolate after 72 hrs by microdilution technique; assay type: functional; how it was run: as §3
# Aspergillus versicolor [11] = assay: Fungicidal activity against Aspergillus versicolor ATCC 11730 incubated for 72 hrs followed by sub-culturing on broth malt medium and measured after 72 hrs; assay type: functional; settings: ATCC 11730, 72 h; how it was run: as §1
# Escherichia coli [12] = assay: Antibacterial activity against Escherichia coli ATCC 35210 after 24 hrs by iodonitrotetrazolium chloride dye based microdilution method; assay type: functional; settings: ATCC 35210, 24 h; how it was run: as §4
# Pseudomonas aeruginosa [13] = assay: Antibacterial activity against Pseudomonas aeruginosa ATCC 27853 after 24 hrs by iodonitrotetrazolium chloride dye based microdilution method; assay type: functional; settings: ATCC 27853, 24 h; how it was run: as §4
# Aspergillus niger [14] = assay: Antifungal activity against Aspergillus niger ATCC 6275 after 72 hrs by microdilution technique; assay type: functional; settings: ATCC 6275, 72 h; how it was run: as §3
# Enterobacter cloacae [15] = assay: Antibacterial activity against Enterobacter cloacae clinical isolate after 24 hrs by iodonitrotetrazolium chloride dye based microdilution method; assay type: functional; how it was run: as §4
# [16] = Fungicidal activity against Penicillium funiculosum ATCC 36839 incubated for 72 hrs followed by sub-culturing on broth malt medium and measured after 72 hrs; assay type: functional; settings: Talaromyces pinophilus, ATCC 36839, 72 h; how it was run: as §1
# Aspergillus ochraceus [17] = assay: Antifungal activity against Aspergillus ochraceus ATCC 12066 after 72 hrs by microdilution technique; assay type: functional; settings: ATCC 12066, 72 h; how it was run: as §3
# Micrococcus flavus [18] = assay: Bactericidal activity against Micrococcus flavus ATCC 10240 incubated for 24 hrs followed by re-plating on tryptic soy broth; assay type: functional; settings: ATCC 10240, 24 h; how it was run: as §2
# Staphylococcus aureus [19] = assay: Bactericidal activity against Staphylococcus aureus ATCC 6538 incubated for 24 hrs followed by re-plating on tryptic soy broth; assay type: functional; settings: ATCC 6538, 24 h; how it was run: as §2
# Staphylococcus aureus [20] = assay: Antibacterial activity against Staphylococcus aureus ATCC 6538 after 24 hrs by iodonitrotetrazolium chloride dye based microdilution method; assay type: functional; settings: ATCC 6538, 24 h; how it was run: as §4
# Aspergillus versicolor [21] = assay: Antifungal activity against Aspergillus versicolor ATCC 11730 after 72 hrs by microdilution method; assay type: functional; settings: ATCC 11730, 72 h; how it was run: as §3
# Pseudomonas aeruginosa [22] = assay: Bactericidal activity against Pseudomonas aeruginosa ATCC 27853 incubated for 24 hrs followed by re-plating on tryptic soy broth; assay type: functional; settings: ATCC 27853, 24 h; how it was run: as §2
# Listeria monocytogenes [23] = assay: Antibacterial activity against Listeria monocytogenes NCTC 7973 after 24 hrs by iodonitrotetrazolium chloride dye based microdilution method; assay type: functional; settings: NCTC 7973, 24 h; how it was run: as §4
# Bacillus cereus [24] = assay: Antibacterial activity against Bacillus cereus clinical isolate after 24 hrs by iodonitrotetrazolium chloride dye based microdilution assay; assay type: functional; how it was run: as §4
# Aspergillus niger [25] = assay: Fungicidal activity against Aspergillus niger ATCC 6275 incubated for 72 hrs followed by sub-culturing on broth malt medium and measured after 72 hrs; assay type: functional; settings: ATCC 6275, 72 h; how it was run: as §1
# Penicillium cyclopium [26] = assay: Fungicidal activity against Penicillium verrucosum var. cyclopium food isolate incubated for 72 hrs followed by sub-culturing on broth malt medium and measured after 72 hrs; assay type: functional; how it was run: as §1
# Micrococcus flavus [27] = assay: Antibacterial activity against Micrococcus flavus ATCC 10240 after 24 hrs by iodonitrotetrazolium chloride dye based microdilution method; assay type: functional; settings: ATCC 10240, 24 h; how it was run: as §4
# Listeria monocytogenes [28] = assay: Bactericidal activity against Listeria monocytogenes NCTC 7973 incubated for 24 hrs followed by re-plating on tryptic soy broth; assay type: functional; settings: NCTC 7973, 24 h; how it was run: as §2
# Trichoderma viride [29] = assay: Antifungal activity against Trichoderma viride IAM 5061 after 72 hrs by microdilution technique; assay type: functional; settings: IAM 5061, 72 h; how it was run: as §3
# Enterobacter cloacae [30] = assay: Bactericidal activity against Enterobacter cloacae incubated for 24 hrs followed by re-plating on tryptic soy broth; assay type: functional; how it was run: as §2
# Escherichia coli [31] = assay: Bactericidal activity against Escherichia coli ATCC 35210 incubated for 24 hrs followed by re-plating on tryptic soy broth; assay type: functional; settings: ATCC 35210, 24 h; how it was run: as §2
# Bacillus cereus [32] = assay: Bactericidal activity against Bacillus cereus clinical isolate incubated for 24 hrs followed by re-plating on tryptic soy broth; assay type: functional; how it was run: as §2
MIC (Penicillium ochrochloron [6]),MIC [7],MIC (Aspergillus fumigatus [8]),MIC (Salmonella typhimurium [9]),MIC (Penicillium cyclopium [10]),MIC (Escherichia coli [12]),MIC (Pseudomonas aeruginosa [13]),MIC (Aspergillus niger [14]),MIC (Enterobacter cloacae [15]),MIC (Aspergillus ochraceus [17]),MIC (Staphylococcus aureus [20]),Structure (SMILES),MFC (Penicillium ochrochloron [1]),MFC (Aspergillus fumigatus [2]),MFC (Aspergillus ochraceus [3]),MBC (Salmonella typhimurium [4]),MFC (Trichoderma viride [5]),MFC (Aspergillus versicolor [11]),MFC [16],MBC (Micrococcus flavus [18]),MBC (Staphylococcus aureus [19]),also measured
3.53 ×10⁻² mM,3.53 ×10⁻² mM,3.53 ×10⁻² mM,106 µM,3.53 ×10⁻² mM,106 µM,70.7 µM,3.53 ×10⁻² mM,70.7 µM,1.88 ×10⁻² mM,106 µM,CC1(C)c2ssc(=S)c2-c2ccccc2N1C(=O)CSC1=NCCS1,7.06 ×10⁻² mM,7.06 ×10⁻² mM,3.53 ×10⁻² mM,141 µM,3.53 ×10⁻² mM,7.06 ×10⁻² mM,7.06 ×10⁻² mM,141 µM,141 µM,MIC (Aspergillus versicolor [21]): 3.53 ×10⁻² mM; MBC (Pseudomonas aeruginosa [22]): 141 µM; MIC (Listeria monocytogenes [23]): 106 µM; MIC (Bacillus cereus [24]): 106 µM; MFC (Aspergillus niger [25]): 7.06 ×10⁻² mM; MFC (Penicillium cyclopium [26]): 7.06 ×10⁻² mM; MIC (Micrococcus flavus [27]): 106 µM; MBC (Listeria monocytogenes [28]): 141 µM; MIC (Trichoderma viride [29]): 1.88 ×10⁻² mM; MBC (Enterobacter cloacae [30]): 141 µM; MBC (Escherichia coli [31]): 141 µM; MBC (Bacillus cereus [32]): 141 µM
0.99 ×10⁻² mM,11.1 ×10⁻² mM,11.1 ×10⁻² mM,37.1 µM,14.8 ×10⁻² mM,37.1 µM,37.1 µM,7.42 ×10⁻² mM,37.1 µM,14.8 ×10⁻² mM,37.1 µM,CC1(C)c2ssc(=S)c2-c2ccccc2N1C(=O)CN1C(=O)CCC1=O,1.98 ×10⁻² mM,14.8 ×10⁻² mM,29.7 ×10⁻² mM,74.2 µM,1.98 ×10⁻² mM,29.7 ×10⁻² mM,29.7 ×10⁻² mM,74.2 µM,74.2 µM,MIC (Aspergillus versicolor [21]): 14.8 ×10⁻² mM; MBC (Pseudomonas aeruginosa [22]): 74.2 µM; MIC (Listeria monocytogenes [23]): 37.1 µM; MIC (Bacillus cereus [24]): 37.1 µM; MFC (Aspergillus niger [25]): 14.8 ×10⁻² mM; MFC (Penicillium cyclopium [26]): 29.7 ×10⁻² mM; MIC (Micrococcus flavus [27]): 37.1 µM; MBC (Listeria monocytogenes [28]): 74.2 µM; MIC (Trichoderma viride [29]): 1.48 ×10⁻² mM; MBC (Enterobacter cloacae [30]): 74.2 µM; MBC (Escherichia coli [31]): 74.2 µM; MBC (Bacillus cereus [32]): 74.2 µM
0.4 ×10⁻² mM,1.59 ×10⁻² mM,1.59 ×10⁻² mM,29.8 µM,1.59 ×10⁻² mM,29.8 µM,29.8 µM,1.59 ×10⁻² mM,29.8 µM,1.59 ×10⁻² mM,29.8 µM,COc1ccc2c(c1)-c1c(ssc1=S)C(C)(C)N2C(=O)CSc1nc2ccccc2s1,0.8 ×10⁻² mM,2.98 ×10⁻² mM,2.98 ×10⁻² mM,59.7 µM,1.59 ×10⁻² mM,2.98 ×10⁻² mM,2.98 ×10⁻² mM,59.7 µM,59.7 µM,MIC (Aspergillus versicolor [21]): 1.59 ×10⁻² mM; MBC (Pseudomonas aeruginosa [22]): 59.7 µM; MIC (Listeria monocytogenes [23]): 29.8 µM; MIC (Bacillus cereus [24]): 29.8 µM; MFC (Aspergillus niger [25]): 2.98 ×10⁻² mM; MFC (Penicillium cyclopium [26]): 2.98 ×10⁻² mM; MIC (Micrococcus flavus [27]): 29.8 µM; MBC (Listeria monocytogenes [28]): 59.7 µM; MIC (Trichoderma viride [29]): 0.8 ×10⁻² mM; MBC (Enterobacter cloacae [30]): 59.7 µM; MBC (Escherichia coli [31]): 59.7 µM; MBC (Bacillus cereus [32]): 59.7 µM
